Data reported in ChEMBL document CHEMBL1641391, “Caffeic acid esters and lignans from Piper sanguineispicum” (J Nat Prod, 2010).

Legend:
[1] = Cytotoxicity against mouse peritoneal macrophages assessed as cell viability after 48 hrs by hematocytometer; assay type: cell-based; conditions: Peritoneal macrophage cell
Vero = assay: Cytotoxicity against african green monkey Vero cells assessed as [3H]-hypoxanthine incorporation after 48 hrs; assay type: cell-based; conditions: Chlorocebus sabaeus
Outline: (§1)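 Cells grown in RPMI with 10% fetal calf serum and exposed to serial compound dilutions for 48 h. Growth measured by [3H]-hypoxanthine incorporation relative to untreated control cultures. Inhibition percentages plotted versus concentration; IC50 read graphically.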

MCF7 = assay: Cytotoxicity against human MCF7 cells assessed as [3H]-hypoxanthine incorporation after 48 hrs; assay type: cell-based; outline: as §1
Leishmania amazonensis = assay: Antileishmanial activity against Leishmania amazonensis MHOM/BR/76/LTB-012 axenic amastigotes after 72 hrs by MTT assay; assay type: functional, organism-based; conditions: MHOM/BR/76/LTB-012, 72 h
Outline: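 Axenic amastigotes kept by weekly subpassage in MAA/20 medium, 32 ± 1 °C, 5% CO2. Seeded in 96-well plates. Compounds in DMSO tested at four concentrations (50–0.05 µg/mL or 50–0.2 µg/mL, depending on compound) for 72 h. MTT added for 4 h, stopped with 2-propanol/SDS, OD read at 570 nm. % inhibition computed against untreated control; IC50 from inhibition curve. Triplicates; amphotericin B reference.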

In the case of `CCC[C@H](C)OC(=O)/C=C/c1ccc(O)c(O)c1`, the IC50 [1] is reported as 72 µM, the IC50 (Vero) is reported as 62 µM and the IC50 (MCF7) is reported as 14 µM. The IC50 (Leishmania amazonensis) was 2 µM.

Work on `CCCCC[C@H](C)OC(=O)/C=C/c1ccc(O)c(O)c1` yielded an IC50 [1] of 16.1 µM, an IC50 (Vero) of 89.8 µM and an IC50 (MCF7) of 10.6 µM. It also gave an IC50 (Leishmania amazonensis) of 10 µM.

Work on `CCCCCCC[C@H](C)OC(=O)/C=C/c1ccc(O)c(O)c1` yielded an IC50 [1] of 12.7 µM, an IC50 (Vero) of 31 µM and an IC50 (MCF7) of 3.2 µM. For the same compound, the IC50 (Leishmania amazonensis) was 1.8 µM.

`O=C1OC[C@H]([C@H](O)c2ccc3c(c2)OCO3)[C@H]1Cc1ccc2c(c1)OCO2` gave an IC50 (Vero) of 114 µM, an IC50 (MCF7) of 151 µM and an IC50 (Leishmania amazonensis) of 79.4 µM.

`C[C@@H]1[C@H](O)[C@@H](C)/C=C/C=C/C=C/C=C/C=C/C=C/C=C/[C@H](O[C@@H]2O[C@H](C)[C@@H](O)[C@H](N)[C@@H]2O)C[C@@H]2O[C@](O)(C[C@@H](O)C[C@@H](O)[C@H](O)CC[C@@H](O)C[C@@H](O)CC(=O)O[C@H]1C)C[C@H](O)[C@H]2C(=O)O` [AMPHOTERICIN B] gave an IC50 [1] of 3.6 µM and an IC50 (Leishmania amazonensis) of 0.11 µM.

With `O=C(O)/C=C/c1ccc(O)c(O)c1` [CAFFEIC ACID] the IC50 [1] was > 550 µM, the IC50 (Vero) was > 550 µM and the IC50 (MCF7) was > 550 µM. For the same compound, the IC50 (Leishmania amazonensis) was 17.8 µM.

In the case of `OC[C@H](Cc1ccc2c(c1)OCO2)[C@H](CO)Cc1ccc2c(c1)OCO2` [DIHYDROCUBEBIN], the IC50 (Vero) is reported as 83.8 µM, the IC50 (MCF7) is reported as 89.4 µM and the IC50 (Leishmania amazonensis) is reported as > 140 µM.

For `O=C(CC(CO)C(=O)c1ccc2c(c1)OCO2)c1ccc2c(c1)OCO2` (stereo not given) [JUSTIFLORINOL], the IC50 (Vero) was > 281 µM, the IC50 (MCF7) was 140 µM and the IC50 (Leishmania amazonensis) was > 140 µM.

With `O=C1OC[C@H]([C@H](O)c2ccc3c(c2)OCO3)[C@H]1C(=O)c1ccc2c(c1)OCO2` [SANGUINOLIGNAN A] the IC50 [1] was > 260 µM, the IC50 (Vero) was 109 µM and the IC50 (MCF7) was 146 µM. It also gave an IC50 (Leishmania amazonensis) of 36.7 µM.

With `O=C1OC[C@@H]([C@H](O)c2ccc3c(c2)OCO3)[C@H]1C(=O)c1ccc2c(c1)OCO2` [SANGUINOLIGNAN B] the IC50 (Vero) was > 260 µM, the IC50 (MCF7) was 250 µM and the IC50 (Leishmania amazonensis) was > 130 µM.

For `COc1ccc([C@@H](OC(C)=O)[C@H]2COC(=O)[C@@H]2C(=O)c2ccc3c(c2)OCO3)cc1OC` [SANGUINOLIGNAN C], the IC50 (Vero) was > 226 µM, the IC50 (MCF7) was 79.2 µM and the IC50 (Leishmania amazonensis) was 105 µM.

In the case of `CC(=O)O[C@H](c1ccc2c(c1)OCO2)[C@H]1C(=O)OC[C@@H]1C(=O)c1ccc2c(c1)OCO2` [SANGUINOLIGNAN D], the IC50 (Vero) is reported as 82.1 µM, the IC50 (MCF7) is reported as 17.1 µM and the IC50 (Leishmania amazonensis) is reported as 69.7 µM.
